Activity calls are given as the source filed them.
Key:
[1] = target: Bromodomain-containing protein 4 (Homo sapiens) (UniProt O60885); experiment: Binding affinity to human partial length BRD4 bromodomain 1 long isoform (N44 to E168 residues) expressed in bacterial expression system at 1 uM by BROMOscan assay
Procedure, shortened: (§1)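 BROMOscan bromodomain cross-screen run by an outside service, compound at 1 µM against 32 recombinant bromodomains. Binding given as percent of control.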

[2] = target: Bromodomain-containing protein 7 (Homo sapiens) (UniProt Q9NPI1); experiment: Binding affinity to human partial length BRD7 (L125 to R254 residues) expressed in mammalian expression system at 1 uM by BROMOscan assay; procedure, shortened: as §1
[3] = target: Histone acetyltransferase KAT2A (Homo sapiens, UniProt Q92830); experiment: Binding affinity to human partial length GCN5L2 (E726 to K837 residues) expressed in bacterial expression system at 1 uM by BROMOscan assay; procedure, shortened: as §1
Chain of Histone acetyltransferase KAT2A (Q92830 2-837 limits assumed): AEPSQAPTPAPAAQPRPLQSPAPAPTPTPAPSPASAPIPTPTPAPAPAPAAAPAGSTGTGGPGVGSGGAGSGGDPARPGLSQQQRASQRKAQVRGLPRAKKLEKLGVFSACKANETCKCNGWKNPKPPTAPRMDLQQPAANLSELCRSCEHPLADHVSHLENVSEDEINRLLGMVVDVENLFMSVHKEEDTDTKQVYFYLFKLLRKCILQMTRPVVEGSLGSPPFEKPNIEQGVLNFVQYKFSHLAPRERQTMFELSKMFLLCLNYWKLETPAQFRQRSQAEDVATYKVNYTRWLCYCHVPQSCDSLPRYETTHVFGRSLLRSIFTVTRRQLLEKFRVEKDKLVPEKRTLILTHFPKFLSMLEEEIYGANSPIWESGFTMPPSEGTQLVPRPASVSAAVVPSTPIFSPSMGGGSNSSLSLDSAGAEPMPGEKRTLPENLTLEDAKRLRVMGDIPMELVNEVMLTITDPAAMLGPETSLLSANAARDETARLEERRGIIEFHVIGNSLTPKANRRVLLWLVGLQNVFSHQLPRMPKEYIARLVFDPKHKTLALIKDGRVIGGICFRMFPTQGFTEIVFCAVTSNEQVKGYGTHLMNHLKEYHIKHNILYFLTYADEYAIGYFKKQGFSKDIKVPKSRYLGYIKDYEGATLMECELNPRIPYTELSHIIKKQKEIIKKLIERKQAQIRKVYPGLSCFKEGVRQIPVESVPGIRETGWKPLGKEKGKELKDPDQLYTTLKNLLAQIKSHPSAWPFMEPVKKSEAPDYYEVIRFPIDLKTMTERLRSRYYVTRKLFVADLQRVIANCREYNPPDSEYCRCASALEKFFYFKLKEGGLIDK

[4] = Tmax in Sprague-Dawley rat at 10 mg/kg, po administered via gavage by LC-MS/MS analysis; type: ADME, organism-based; details: in vivo
[5] = target: AP2-associated protein kinase 1 (Homo sapiens) (UniProt Q2M2I8); experiment: Inhibition of human AAK1 at 10 uM using peptide substrate measured after 120 mins in presence of [gamma33P]ATP by scintillation counting method
Procedure, shortened: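 Kinase panel of 422 kinases screened by Eurofins KinaseProfiler at a single test-compound concentration of 10 µM.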

[6] = target: Bone morphogenetic protein receptor type-1B (Homo sapiens) (UniProt O00238); experiment: Inhibition of recombinant human ALK6 (148 to end residues) at 10 uM using casein as substrate measured after 40 mins in presence of [gamma33P]ATP by scintillation counting method
Chain of Bone morphogenetic protein receptor type-1B (Homo sapiens) (O00238 whole entry, canonical isoform): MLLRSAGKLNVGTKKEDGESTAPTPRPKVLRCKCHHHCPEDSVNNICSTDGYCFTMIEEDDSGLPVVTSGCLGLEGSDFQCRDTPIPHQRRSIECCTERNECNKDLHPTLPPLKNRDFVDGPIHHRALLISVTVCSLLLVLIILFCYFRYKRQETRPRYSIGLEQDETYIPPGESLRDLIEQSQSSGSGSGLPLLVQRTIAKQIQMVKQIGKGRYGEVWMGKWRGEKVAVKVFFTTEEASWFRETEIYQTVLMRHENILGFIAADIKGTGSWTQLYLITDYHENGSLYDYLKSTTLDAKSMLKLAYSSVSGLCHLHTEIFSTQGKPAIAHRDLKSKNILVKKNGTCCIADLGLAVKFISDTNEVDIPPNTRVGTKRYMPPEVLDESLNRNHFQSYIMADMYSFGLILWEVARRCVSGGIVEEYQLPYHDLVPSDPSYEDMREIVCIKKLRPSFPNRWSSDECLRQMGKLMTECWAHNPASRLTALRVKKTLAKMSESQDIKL

[7] = target: Casein kinase I isoform gamma-2 (Homo sapiens) (UniProt P78368); experiment: Inhibition of recombinant human CK1gamma2 (18 to end residues) at 10 uM using KRRRALS(p)VASLPGL as substrate measured after 40 mins in presence of [gamma33P]ATP by scintillation counting method
[8] = target: Tyrosine-protein kinase Fes/Fps (Homo sapiens) (UniProt P07332); experiment: Inhibition of recombinant human FES (2 to end residues) at 10 uM using poly(Glu, Tyr) 4:1 as substrate measured after 40 mins in presence of [gamma33P]ATP by scintillation counting method
[9] = target: Fibroblast growth factor receptor 1 (Homo sapiens) (UniProt P11362); experiment: Inhibition of recombinant human FGFR1 (456 to 765 residues) at 10 uM using KKKSPGEYVNIEFG as substrate measured after 40 mins in presence of [gamma33P]ATP by scintillation counting method
[10] = target: Tyrosine-protein kinase Fgr (Homo sapiens) (UniProt P09769); experiment: Inhibition of recombinant human FGR (2 to end residues) at 10 uM using poly(Glu, Tyr) 4:1 as substrate measured after 40 mins in presence of [gamma33P]ATP by scintillation counting method
[11] = test system: Macrophage colony-stimulating factor 1 receptor (Homo sapiens), P07333 [Y969C]; experiment: Inhibition of recombinant human FMS Y969C mutant (538 to end residues) at 10 uM using EEEEYEEEEEEYYIIEEEEEEYEEEEEEYYEEEEEEKKKK as substrate measured after 40 mins in presence of [gamma33P]ATP by scintillation counting method
Chain of Macrophage colony-stimulating factor 1 receptor (Homo sapiens), P07333 [Y969C] (P07333 whole entry Y969C): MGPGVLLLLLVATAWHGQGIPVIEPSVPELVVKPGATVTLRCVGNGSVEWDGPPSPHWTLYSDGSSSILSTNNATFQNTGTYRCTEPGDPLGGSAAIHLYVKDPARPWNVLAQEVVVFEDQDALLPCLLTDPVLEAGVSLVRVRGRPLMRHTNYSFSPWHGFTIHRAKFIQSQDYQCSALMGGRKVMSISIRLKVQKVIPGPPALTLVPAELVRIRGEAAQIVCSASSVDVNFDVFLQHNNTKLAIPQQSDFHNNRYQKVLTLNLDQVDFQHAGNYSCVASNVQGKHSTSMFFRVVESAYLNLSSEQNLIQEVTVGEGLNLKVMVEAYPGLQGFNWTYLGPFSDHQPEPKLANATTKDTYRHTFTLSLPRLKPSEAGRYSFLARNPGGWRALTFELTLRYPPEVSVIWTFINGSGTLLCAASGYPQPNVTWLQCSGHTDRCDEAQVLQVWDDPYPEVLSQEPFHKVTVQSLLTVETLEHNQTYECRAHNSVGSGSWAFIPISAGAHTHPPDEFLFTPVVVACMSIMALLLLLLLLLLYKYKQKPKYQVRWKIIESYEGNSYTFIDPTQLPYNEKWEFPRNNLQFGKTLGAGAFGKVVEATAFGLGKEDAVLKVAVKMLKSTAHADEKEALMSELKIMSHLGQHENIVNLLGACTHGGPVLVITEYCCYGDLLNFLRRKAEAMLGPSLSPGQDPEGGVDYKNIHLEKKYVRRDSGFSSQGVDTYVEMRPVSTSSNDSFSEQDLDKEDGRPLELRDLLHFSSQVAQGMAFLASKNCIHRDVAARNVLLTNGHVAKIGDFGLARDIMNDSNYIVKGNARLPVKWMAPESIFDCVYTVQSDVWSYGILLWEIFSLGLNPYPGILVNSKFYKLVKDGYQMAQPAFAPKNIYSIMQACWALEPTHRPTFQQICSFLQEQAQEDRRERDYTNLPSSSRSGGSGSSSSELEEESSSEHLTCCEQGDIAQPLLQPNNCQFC

[12] = target: Tyrosine-protein kinase JAK1 (Homo sapiens) (UniProt P23458); experiment: Inhibition of recombinant human JAK1 (866 to end residues) at 10 uM using GEEPLYWSFPAKKK as substrate measured after 40 mins in presence of [gamma33P]ATP by scintillation counting method
[13] = target: Mitogen-activated protein kinase 1 (Homo sapiens) (UniProt P28482); experiment: Inhibition of recombinant full-length human MAPK1 at 10 uM using myelin basic protein as substrate measured after 40 mins in presence of [gamma33P]ATP by scintillation counting method
[14] = target: Mitogen-activated protein kinase kinase kinase kinase 3 (Homo sapiens) (UniProt Q8IVH8); experiment: Inhibition of recombinant human MAP4K3 (1 to 291 residues) at 10 uM using RLGRDKYKTLRQIRQ as substrate measured after 40 mins in presence of [gamma33P]ATP by scintillation counting method
Chain of Mitogen-activated protein kinase kinase kinase kinase 3 (Homo sapiens) (Q8IVH8 whole entry, the tested form may be a part): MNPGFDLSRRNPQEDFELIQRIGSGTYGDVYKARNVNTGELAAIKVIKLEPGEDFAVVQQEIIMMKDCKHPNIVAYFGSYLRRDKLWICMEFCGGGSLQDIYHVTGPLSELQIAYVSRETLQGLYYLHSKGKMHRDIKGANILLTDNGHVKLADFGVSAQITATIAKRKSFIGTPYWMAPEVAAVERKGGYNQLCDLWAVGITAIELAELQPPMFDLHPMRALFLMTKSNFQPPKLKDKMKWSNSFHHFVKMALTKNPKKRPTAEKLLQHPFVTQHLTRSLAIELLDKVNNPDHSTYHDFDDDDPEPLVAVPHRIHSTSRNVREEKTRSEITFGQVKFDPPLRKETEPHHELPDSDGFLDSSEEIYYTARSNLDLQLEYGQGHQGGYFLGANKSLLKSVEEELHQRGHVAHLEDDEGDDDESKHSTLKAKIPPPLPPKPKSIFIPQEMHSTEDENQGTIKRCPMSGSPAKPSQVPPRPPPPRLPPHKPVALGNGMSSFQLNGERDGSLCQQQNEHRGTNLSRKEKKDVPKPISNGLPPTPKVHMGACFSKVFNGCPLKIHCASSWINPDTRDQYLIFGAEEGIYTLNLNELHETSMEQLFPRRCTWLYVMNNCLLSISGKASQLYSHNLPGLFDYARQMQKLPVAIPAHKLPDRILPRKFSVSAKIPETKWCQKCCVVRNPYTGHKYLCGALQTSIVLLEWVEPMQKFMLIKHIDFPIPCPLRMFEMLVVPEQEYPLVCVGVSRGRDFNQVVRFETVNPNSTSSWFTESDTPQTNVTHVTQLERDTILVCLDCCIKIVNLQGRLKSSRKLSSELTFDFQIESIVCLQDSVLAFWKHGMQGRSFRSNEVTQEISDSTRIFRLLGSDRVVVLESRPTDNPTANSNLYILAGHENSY

[15] = target: MAP kinase-activated protein kinase 3 (Homo sapiens) (UniProt Q16644); experiment: Inhibition of recombinant human MAPKAPK3 (2 to end residues) at 10 uM using KKLNRTLSVA as substrate measured after 40 mins in presence of [gamma33P]ATP by scintillation counting method
Chain of MAP kinase-activated protein kinase 3 (Homo sapiens) (Q16644 whole entry, looked up, the tested form may be a part): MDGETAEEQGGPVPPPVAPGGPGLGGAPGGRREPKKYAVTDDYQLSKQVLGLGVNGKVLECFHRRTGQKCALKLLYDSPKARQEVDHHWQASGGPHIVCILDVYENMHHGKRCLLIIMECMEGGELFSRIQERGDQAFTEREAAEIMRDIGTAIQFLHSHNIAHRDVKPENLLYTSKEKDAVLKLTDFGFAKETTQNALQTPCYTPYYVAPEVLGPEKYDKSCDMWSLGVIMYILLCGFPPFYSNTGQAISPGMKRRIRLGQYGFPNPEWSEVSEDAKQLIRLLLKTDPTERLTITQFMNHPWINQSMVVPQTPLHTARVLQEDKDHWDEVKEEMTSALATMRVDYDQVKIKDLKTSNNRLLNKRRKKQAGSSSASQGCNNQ

[16] = target: Mitogen-activated protein kinase kinase kinase 10 (Homo sapiens) (UniProt Q02779); experiment: Inhibition of recombinant human MLK2 (1 to 449 residues) at 10 uM using myelin basic protein as substrate measured after 40 mins in presence of [gamma33P]ATP by scintillation counting method
[17] = target: Myosin light chain kinase 2, skeletal/cardiac muscle (Homo sapiens) (UniProt Q9H1R3); experiment: Inhibition of recombinant full-length human MYLK2 at 10 uM using KKLNRTLSFAEPG as substrate measured after 40 mins in presence of [gamma33P]ATP by scintillation counting method
[18] = test system: Serine/threonine-protein kinase Nek4 (Homo sapiens), P51957 [P225A]; experiment: Inhibition of recombinant full-length human NEK4 P225A mutant at 10 uM using myelin basic protein as substrate measured after 40 mins in presence of [gamma33P]ATP by scintillation counting method
[19] = target: Protein kinase C iota type (Homo sapiens) (UniProt P41743); experiment: Inhibition of recombinant full-length human PKCiota at 10 uM using ERMRPRKRQGSVRRRV as substrate measured after 40 mins in presence of [gamma33P]ATP by scintillation counting method
Chain of Protein kinase C iota type (Homo sapiens) (P41743 whole entry): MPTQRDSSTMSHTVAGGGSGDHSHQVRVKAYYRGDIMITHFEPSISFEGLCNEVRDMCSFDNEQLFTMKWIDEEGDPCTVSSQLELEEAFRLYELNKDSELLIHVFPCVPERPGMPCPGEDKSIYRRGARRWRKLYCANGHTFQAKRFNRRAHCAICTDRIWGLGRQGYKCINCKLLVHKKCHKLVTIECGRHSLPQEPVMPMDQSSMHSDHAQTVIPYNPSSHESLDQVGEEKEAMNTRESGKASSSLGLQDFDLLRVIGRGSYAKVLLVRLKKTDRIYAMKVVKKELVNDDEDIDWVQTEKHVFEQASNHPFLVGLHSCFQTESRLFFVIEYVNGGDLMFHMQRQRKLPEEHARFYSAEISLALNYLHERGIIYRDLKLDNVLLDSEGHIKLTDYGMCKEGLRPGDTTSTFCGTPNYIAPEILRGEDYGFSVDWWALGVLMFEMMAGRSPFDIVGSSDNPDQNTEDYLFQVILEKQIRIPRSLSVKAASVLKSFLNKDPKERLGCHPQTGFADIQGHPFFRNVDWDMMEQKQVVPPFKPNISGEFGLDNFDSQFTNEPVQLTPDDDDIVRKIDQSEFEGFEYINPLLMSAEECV

[20] = target: Serine/threonine-protein kinase PLK1 (Homo sapiens) (UniProt P53350); experiment: Inhibition of recombinant full-length human Plk1 at 10 uM using casein as substrate measured after 40 mins in presence of [gamma33P]ATP by scintillation counting method
[21] = target: Serine/threonine-protein kinase PLK3 (Homo sapiens) (UniProt Q9H4B4); experiment: Inhibition of recombinant human Plk3 (19 to 301 residues) at 10 uM using casein as substrate measured after 40 mins in presence of [gamma33P]ATP by scintillation counting method
Chain of Serine/threonine-protein kinase PLK3 (Homo sapiens) (Q9H4B4 whole entry, looked up, the tested form may be a part): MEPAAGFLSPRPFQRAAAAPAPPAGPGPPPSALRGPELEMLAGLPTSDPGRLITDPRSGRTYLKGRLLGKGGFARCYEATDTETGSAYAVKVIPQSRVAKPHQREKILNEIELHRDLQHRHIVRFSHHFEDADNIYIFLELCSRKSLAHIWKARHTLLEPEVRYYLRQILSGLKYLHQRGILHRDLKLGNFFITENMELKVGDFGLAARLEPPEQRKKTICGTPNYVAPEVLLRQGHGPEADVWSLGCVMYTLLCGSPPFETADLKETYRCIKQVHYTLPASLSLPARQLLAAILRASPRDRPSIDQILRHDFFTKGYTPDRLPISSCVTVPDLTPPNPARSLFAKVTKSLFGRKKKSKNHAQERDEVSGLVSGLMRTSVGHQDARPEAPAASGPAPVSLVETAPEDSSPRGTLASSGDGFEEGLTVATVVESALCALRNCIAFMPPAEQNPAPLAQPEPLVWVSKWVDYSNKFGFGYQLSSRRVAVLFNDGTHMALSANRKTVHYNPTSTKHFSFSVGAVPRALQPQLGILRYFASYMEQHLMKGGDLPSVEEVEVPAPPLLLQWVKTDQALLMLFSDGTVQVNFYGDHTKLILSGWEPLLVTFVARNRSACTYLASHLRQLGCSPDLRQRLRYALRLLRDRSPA

[22] = target: Ribosomal protein S6 kinase alpha-1 (Homo sapiens) (UniProt Q15418); experiment: Inhibition of recombinant full-length human Rsk1 at 10 uM using KKKNRTLSVA as substrate measured after 40 mins in presence of [gamma33P]ATP by scintillation counting method
[23] = target: NT-3 growth factor receptor (Homo sapiens) (UniProt Q16288); experiment: Inhibition of human TrkC (510 to end residues) using GEEPLYWSFPAKKK as substrate measured after 40 mins in presence of [gamma33P]ATP by scintillation counting method
[24] = target: Tyrosine-protein kinase Yes (Homo sapiens) (UniProt P07947); experiment: Inhibition of recombinant full-length human Yes at 10 uM using poly(Glu, Tyr) 4:1 as substrate measured after 40 mins in presence of [gamma33P]ATP by scintillation counting method

CN1C[C@H](Nc2nc3cc[nH]c3c(=O)n2C)C[C@H](c2ccc3c(c2)OCCO3)C1
inactive: Activity [1] | Activity [2] | inhibition [5] | inhibition [6] | inhibition [7] | inhibition [8] | inhibition [9] | inhibition [10] | inhibition [11] | inhibition [12] | inhibition [13] | inhibition [14] | inhibition [15] | inhibition [16] | inhibition [17] | inhibition [18] | inhibition [19] | inhibition [20] | inhibition [21] | inhibition [22] | inhibition [23] | inhibition [24]
40.2 min: Tmax [4]
active: Activity [3]

Reference: ChEMBL document CHEMBL4350961, “Discovery of Pyrrolo[3,2- d]pyrimidin-4-one Derivatives as a New Class of Potent and Cell-Active Inhibitors of P300/CBP-Associated Factor Bromodomain” (J Med Chem, 2019)
